# Assay outcomes (PubChem)
# Only some compounds are listed: those with a hit (about 3.1% of all), similar ones and a draw of the others.
# Calb FLC = C. albicans growth inhibition with fluconazole, primary screen, CaCi-2 strain, Alamar Blue fluorescence | C. albicans CaCi-2 (fluconazole-resistant clinical isolate) + fluconazole, 48 h | growth inhibition, % (concentration not given with the values) | hit rate 0.57% among 300,000;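 active = growth inhibition above about 58% in most replicates, limit read from the data, passing the limit was not always enough; inconclusive = exactly half the replicates above a set limit; inactive = most replicates below a set limit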;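 note: all wells also contain fluconazole at 8 µg/ml as a sub-toxic cotreatment; 0% = median of DMSO wells and 100% = median of geldanamycin control wells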
# CSC inhib = cancer stem cell viability inhibitors, primary screen, luminescence | cancer stem cell-like cells viability | inhibition, % at 7.5 µM | hit rate 1.1% among 300,000; in the data active = inhibition above about 75%; inconclusive = no clear call, values can overlap the other calls; tested in HMLE shEcad cells
# T cruzi inh = inhibitors of intracellular T. cruzi growth, primary screen, luminescence, NIH3T3 host cells; T. cruzi beta-gal in NIH3T3, 90 h; inhibition, % (test concentration not listed); hit rate 1.4% among 300,000; AID 1885, 2009;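 active = mean inhibition across valid replicates above about 55%, limit read from the data; inconclusive = mean below that limit but half or more replicates reach it; inactive = mean below it, under half of replicates reach it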;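 note: signal also drops with host cell toxicity which is not excluded here; 0% = plate median of DMSO wells and 100% = zero luminescence signal; higher percent means less beta-gal luminescence so fewer parasites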
#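 Assay system: NIH/3T3 host cells with β-galactosidase reporter T. cruzi; input: 5,000 host fibroblasts per well; compound: single 50 nL compound addition per well in DMSO; timing: ≥90 h infection period, 3 h prior cell attachment; measured by: GalScreen β-gal luminescence, detergent lysis, 60 min; evaluation: percent inhibition of parasite-derived β-gal signal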
# HIF act = HIF pathway transcriptional activators, primary screen, cell-based, U2OS HRE-luciferase, luminescence. U2OS HRE-luciferase reporter; normalized: DMSO 0%, desferrioxamine 100%. activation, % at 7.5 µM (by protocol). hit rate 0.32% among 300,000;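 active = mean activation of at least 10% of the iron chelator positive control signal, with at least half of replicates also reaching 10%; inconclusive = mean and replicate majority disagree about reaching 10%; inactive = mean and most replicates under 10%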
# PolyA inhibitor = polyadenylation inhibitors in yeast reporter cells, primary screen, luminescence, S. cerevisiae; hit rate 0.02% among 300,000; activity score, % at 12 µM; S. cerevisiae SKY197-pL101 polyadenylation reporter, beta-gal luminescence; efflux-impaired pdr1/pdr3 knockout yeast; score 100 = 6 SD above DMSO;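 active = lowest replicate activity score at least 50, where 100 means six control SD above control mean; inconclusive = lowest score under 50 but half or more replicates reach 50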;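 note: yeast exposed to compound for 9 h at 30 °C; higher score means more reporter readthrough which indicates perturbed polyadenylation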
# Beta apoptosis = inhibitors of cytokine-induced beta cell apoptosis, primary screen, luminescence | INS-1E cytokine-induced death, ATP luminescence, 48 h; percent of positive-control rescue, neutral wells zero | protection from apoptosis, % (concentration not given with the values) | hit rate 0.8% among 300,000;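 active = Every replicate reaches about 75%, or at least half do and their mean reaches it too, limit read from the data; inconclusive = At least half of replicates reach the limit but their mean does not; inactive = Under half of replicates reach the limit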;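 note: 0% = cytokine-treated negative control wells and 100% = positive control rescue; higher means more ATP so stronger rescue from cytokine killing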
# * = called active by the depositor; ? = inconclusive; nt = no result given.
SMILES,Calb FLC,CSC inhib,T cruzi inh,HIF act,PolyA inhibitor,Beta apoptosis
C=CCN(CC=C)C(=O)c1cc2ccccc2c(=O)o1,-7.4,-0.1,-13.7,-0.4,1.1,-0.1
CCC(=O)n1nc(NCc2ccc(OC)c(OC)c2)nc1NCc1ccc(OC)c(OC)c1,6.0,-4.5,-7.5,226.9*,0.2,-1.8
Cn1cc(CNCc2cn[nH]c2-c2ccc(F)cc2)c(-c2ccc3c(c2)OCCO3)n1,nt,-10.2,-12.2,-0.4,nt,-3.3
O=C(Nc1nccs1)c1ccc(COc2ccccc2Br)o1,21.1,195.6*,-5.1,1.8,-16.9,1.1
CCOC(=O)N/N=C/c1ccc(N(CC)CC)cc1O,-0.4,nt,-8.5,4.4,-6.8,nt
Oc1c(N=NC(=S)Nc2ccccc2F)c2ccccc2n1Cc1ccc(F)cc1,49.0,40.8,66.5*,0.7,-2.6,39.6
CC(C)c1ccc(NC(=O)c2cc3c(=O)n(C)c4ccccc4c3n2C)cc1,2.0,75.8*,60.3*,-0.5,0.5,12.7
Cc1ccc(S(=O)(=O)N(C)c2ccc(OCC(=O)Nc3nnc(C4CC4)s3)cc2)cc1,63.1*,nt,-4.3,0.5,-12.9,nt
COc1cc2ccccc2cc1C(=O)N(CCN(C)C)c1nc2ccc(Br)cc2s1,101.8*,46.9,50.7,0.4,3.1,-3.3
O=C(N=Nc1c(O)n(Cc2ccccc2)c2ccccc12)c1cc2ccccc2cc1O,-7.2,48.5,1.3,2.8,-0.4,83.8*
CS(=O)(=O)c1ccc(-c2nnc(NC(=O)c3ccc(S(=O)(=O)N4CCCC4)cc3)o2)cc1,-1.1,-3.0,-15.3,-0.5,-5.9,-3.7
CCN(CC)c1ccc(NC(=O)c2ccc3c(c2)c(C)c(C)n3C)cc1,25.9,2.1,69.0*,2.6,-8.3,25.5
CCCN(CC(=O)Nc1ccccc1C)C(=O)CCl,-15.2,-2.2,78.3*,-0.6,0.8,-4.2
CCOc1ccccc1CNc1ncnc2ccc(-c3c(C)noc3C)cc12,nt,112.2*,nt,nt,nt,34.5
CCN(C(=O)Cc1c(C(=O)O)n(CC)c2ccccc12)c1cccc(C(F)(F)F)c1,8.1,-13.8,-11.7,-0.7,12.2,2.6
Cc1cc(C)nc(NC(=O)c2c(F)c(F)c(F)c(C(=O)Nc3cc(C)cc(C)n3)c2F)c1,17.5,44.3,-15.0,0.3,4.7,-59.0
COC(=O)C1CCN(C(=O)C2CCN(C(=O)[C@@H](NS(=O)(=O)c3ccc(C)cc3)C(C)C)CC2)CC1,-5.3,-2.6,20.5,0.9,18.9,-2.2
Cc1ccc(CNC(=O)CCC2CCCN(Cc3cccc4c3OCO4)C2)o1 (stereo unspecified),-3.2,7.9,51.9,0.7,1.8,-3.4
Cc1ccc(-c2cc(C(=O)NCC3CCCO3)no2)cc1 (stereo unspecified),11.4,nt,-4.4,0.7,2.1,nt
CN(CC(=O)Nc1cccc(F)c1)C(=O)CCCN1C(=O)c2cccc3cccc(c23)C1=O,1.5,-4.5,10.4,-28.2,7.9,2.3
Cc1ccc(NC(=S)Nc2cc(-c3ccccc3)[nH]n2)cc1Cl,-4.5,3.3,nt,nt,nt,10.9
COc1ccc(-c2nc3ccccc3[nH]2)cc1,-16.8,nt,-8.4,-0.1,-7.6,nt
S=c1[nH]nc(C2CCCCC2)n1/N=C/C(Cl)=C\c1ccccc1,8.1,109.3*,-78.9,0.7,-11.0,-7.5
CCOc1ccc(NC(=S)NCc2cccnc2)cc1,3.8,-10.9,-9.6,-0.4,-4.3,-1.6
CN(CCC1CCOCC1)C(=O)c1cc(COc2c(F)cccc2F)on1,-1.1,-1.5,4.6,1.3,-0.8,-3.6
SMILES,Calb FLC,CSC inhib,T cruzi inh,HIF act,PolyA inhibitor,Beta apoptosis
COc1ccc(C2CC(c3cccs3)=NN2C(=O)CSc2nc3c(cnn3-c3ccccc3)c(=O)[nH]2)cc1 (stereo unspecified),8.7,69.6,17.2,0.3,0.6,2.9
Nc1ccc(C(=O)N/N=C\c2cc(N=Nc3cccc4ccccc34)ccc2O)cc1,32.4,98.1*,58.5*,13.6*,-8.4,70.0
Cc1ccc(N/C(N)=N/c2nc(C)cc(C)n2)cc1,-12.6,11.1,31.7,0.3,21.9,-3.9
O=S(=O)(NCc1ccccc1)c1ccc(Cl)cc1,-5.5,nt,3.2,-0.1,2.1,-0.8
S=c1[nH]nc(-c2ccco2)n1/N=C/C(Cl)=C/c1ccccc1,5.0,82.9*,-68.9,4.4,-9.3,2.5
O=C1CCc2ccc(NS(=O)(=O)c3ccc(F)cc3)cc2N1,9.4,-6.6,-0.5,-0.3,5.1,4.5
O=C(Oc1cccnc1)c1ccc([N+](=O)[O-])cc1,-5.9,-9.3,-40.7,-0.3,7.6,-5.2
Cn1cc(C(=O)N2CCc3ccccc32)cn1,-7.0,0.2,0.3,1.6,-0.2,-6.3
COc1ccc(CNC(=O)CC2C[C@H](C(=O)N3CCOCC3)[C@@]3(CCC4CCCC4)c4[nH]c5ccccc5c4CCN3C2=O)cc1OC (stereo partly specified),nt,nt,nt,nt,nt,6.4
COc1ccc2cc(S(=O)(=O)NC3CC(C)(C)NC(C)(C)C3)ccc2c1,-8.1,-3.7,27.7,-0.4,9.3,-3.4
CC(=O)c1c(C)[nH]c(C(=O)N2CCN(c3ccccn3)CC2)c1C,-11.8,3.9,-11.0,0.3,-3.4,-5.2
O=C(Cc1ccc(Br)cc1)Nc1ncc([N+](=O)[O-])s1,-5.2,7.9,60.2*,4.0,-16.0,28.1
CCCn1c(SCC(=O)Nc2ccc(S(=O)(=O)N(C)C)cc2)n[nH]c1=O,-35.0,-9.1,-13.5,-0.2,4.2,-0.7
Cn1nnnc1Sc1ncnc2scc(-c3ccc(Cl)cc3)c12,nt,82.7*,nt,nt,nt,-9.1
Oc1c(N=NC(=S)Nc2ccccc2F)c2ccccc2n1Cc1cccc(Cl)c1,9.6,27.2,57.4*,-0.2,-0.4,39.6
Cc1ccc(-n2nnnc2CNC(=O)c2ccc([N+](=O)[O-])o2)cc1C,35.8,8.8,57.3*,0.8,-8.4,-22.6
C(=N\Nc1nc(Nc2ccccc2)nc(N2CCOCC2)n1)/c1c[nH]c2ccccc12,52.0,31.9,72.3*,-0.3,-2.1,nt
Oc1[nH]c2ccc(Br)cc2c1N=NC(=S)NCC1CCCO1 (stereo unspecified),30.6,41.9,59.8*,2.3,20.9,17.1
CCC(C)NC(=O)NCc1ccccc1F (stereo unspecified),-6.7,-10.9,-14.5,0.0,-7.3,nt
CCc1ccc(CNC(=O)CCC(=O)N2Cc3cccc(OC)c3Oc3ncccc32)cc1,84.6*,-9.7,1.8,0.4,-4.1,-0.5
COc1ccccc1NC(C)=[N+](C)CCNS(=O)(=O)c1ccc(Cl)cc1,-8.7,14.8,11.3,0.7,-15.0,4.4
CC1CC1C(=O)N1CCN(S(=O)(=O)c2cc(C(F)(F)F)cc(C(F)(F)F)c2)CC1 (stereo unspecified),nt,78.7*,nt,nt,nt,3.0
